TAAR1 agonist: human TAAR1 agonists, primary screen, Fluo-8 calcium fluorescence, CHO RD-HGA16 cells | Trace amine-associated receptor 1 (Homo sapiens), Q96RJ0 | vehicle wells 0%, saturating PEA agonist 100% | activation, % at 3 µM | 360,000 compounds, 0.99% hits;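 active means activation above the mean activation of all test compounds in the run plus 3 SD, cut at about 38% in these data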
Target sequence (Q96RJ0 whole entry, looked up): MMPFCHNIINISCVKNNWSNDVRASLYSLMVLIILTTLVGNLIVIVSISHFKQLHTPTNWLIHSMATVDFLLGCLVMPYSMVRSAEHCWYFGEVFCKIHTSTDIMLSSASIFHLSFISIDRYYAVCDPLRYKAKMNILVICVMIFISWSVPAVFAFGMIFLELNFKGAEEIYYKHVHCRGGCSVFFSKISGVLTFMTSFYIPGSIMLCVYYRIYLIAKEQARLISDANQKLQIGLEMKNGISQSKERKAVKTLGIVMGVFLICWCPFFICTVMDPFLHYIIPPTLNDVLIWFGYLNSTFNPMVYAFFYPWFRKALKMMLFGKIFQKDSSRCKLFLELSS
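Assay system: CHO-derived RD-HGA16 cells with stable Gα16 and human TAAR1; timing: 17-24 h seeding, 75 min 37 °C dye, 30 min RT; read-out: % activation from peak over basal fluorescence ratio, DMSO-to-PEA scaled; measured by: kinetic Fluo-8 calcium fluorescence; benchmarks: low control DMSO, high control PEA (EC100); doses: 3 µM single concentration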
TAAR1 antag: human TAAR1 antagonists, primary screen, Fluo-8 calcium fluorescence, CHO RD-HGA16 cells; Trace amine-associated receptor 1 (Homo sapiens), Q96RJ0; antagonist; inhibition, % at 3 µM; 360,000 compounds, 1.5% hits; AID 624466, 2012;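 active means inhibition above a per-plate cutoff, the mean inhibition of test compounds on that plate plus 3 SD, cut at about 49% in these data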
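Test system: hTAAR1-expressing CHO RD-HGA16 cells, Gα16-coupled; Probe or stimulus: EC80 β-phenethylamine stimulus; Compound dosing: single nominal final test compound concentration of 3 µM; Timing: 140 s kinetic read after compound, 140 s after agonist; Signal: Fluo-8 calcium-sensitive fluorescence; Measure: % inhibition of agonist calcium response; Controls: DMSO and EC80 PEA controls.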
GalR3 antagonist: GalR3 antagonists in HEK293 cells, primary screen, cell-based, fluorescence readout; Galanin receptor type 3 (Homo sapiens), O60755; HEK293 GalR3-CNG cAMP membrane potential fluorescence; galR3 body fused to GalR1 C-terminus; inhibition, % at 3 µM; 360,000 compounds, 0.44% hits; AID 651719, 2012;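 active means inhibition above the screen-wide average plus 3 SD, cut at about 13% in these data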;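 further: forskolin and galanin both at EC90 stimulate the cells; cAMP rise reported by CNG channel membrane potential dye signal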
OX1R antag-1: OX1R (HCRTR1) antagonists, primary screen, fluorescence, CHO/OX1R cells, Fluo-8 calcium, orexin A; Orexin/Hypocretin receptor type 1 (Homo sapiens), O43613; inhibition, % at 5 µM; AID 434989, 2010; 330,000 compounds, 0.43% hits; Fluo-8 calcium fluorescence;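 active means inhibition above its plate's threshold, mean inhibition of all tested compounds on the plate plus 3 SD, cut at about 37% in these data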
Target sequence (O43613 whole entry, looked up): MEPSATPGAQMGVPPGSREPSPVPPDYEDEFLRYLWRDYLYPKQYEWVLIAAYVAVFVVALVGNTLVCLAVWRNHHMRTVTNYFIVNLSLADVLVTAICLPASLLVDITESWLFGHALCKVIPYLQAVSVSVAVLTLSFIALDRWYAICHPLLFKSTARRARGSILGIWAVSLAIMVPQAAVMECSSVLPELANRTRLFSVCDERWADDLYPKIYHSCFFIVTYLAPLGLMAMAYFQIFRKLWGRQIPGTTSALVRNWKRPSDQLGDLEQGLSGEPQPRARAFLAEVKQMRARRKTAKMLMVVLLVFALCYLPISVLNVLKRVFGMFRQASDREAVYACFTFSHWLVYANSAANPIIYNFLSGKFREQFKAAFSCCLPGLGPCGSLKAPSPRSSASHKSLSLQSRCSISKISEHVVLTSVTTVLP
OX1R antag-2: antagonists of human orexin 1 receptor (OX1R). inhibition, % at 6.6 µM. AID 485270, 2010. Orexin/Hypocretin receptor type 1 (Homo sapiens), O43613. OX1R-expressing cells, FRET antagonist read-out. 330,000 compounds, 1.8% hits; in the data active means inhibition mostly above about 38%, no sharp cut-off; inactive means mostly below about 40%
CHO parental Ca: ATP-evoked calcium signal inhibitors, parental CHO, primary screen, counter-screen for OX1R antagonist project, cell-based, fluorescence, Fluo-8 calcium dye. parental CHO-K1, ATP-induced calcium, Fluo-8 fluorescence. inhibition, % at 5.6 µM. 330,000 compounds, 0.63% hits. AID 463079, 2010;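 active means inhibition above that plate's mean sample inhibition plus 3 SD, cut at about 26% in these data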
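test system = CHO parental line | reagent = ATP stimulus | measured by = intracellular calcium via Fluo-8 no-wash fluorescent dye | control set = ATP and no-ATP DMSO wells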
Each line names hits and unclear results; the compound was inactive in the other large screens. The list is not random: actives were taken first. Their share in the collection is about 4.3%.

O[C@H]1C[C@H](c2ccccc2)N(Cc2cccs2)C[C@@H]1n1cc(C2CC2)nn1	none (no result: OX1R antag-1, OX1R antag-2, CHO parental Ca)
CN(C)/C=C/c1oc2ccc(O)cc2c1[N+](=O)[O-]	OX1R antag-2 52
CCC(=O)c1ccc(OCC(O)CNCc2ccc(F)cc2)cc1 (stereo not drawn)	none
Cc1ccc(-c2nnn(CC(=O)N(c3ccccc3F)C(C(=O)NC3CCCC3)c3ccco3)n2)o1 (stereo not drawn)	OX1R antag-2 45 (no result: TAAR1 agonist, TAAR1 antag, GalR3 antagonist)
Fc1ccccc1/C=C/c1ccc2ccccc2n1	OX1R antag-2 72
Cc1ccc(NC(=S)NCC2CCN(C(C)c3ccccc3)C2)cc1C (stereo not drawn)	none
CCOC(=O)c1oc2ccc(S(=O)(=O)n3nc(-c4ccccc4)cc3N)cc2c1C	CHO parental Ca 32.3
CC(=O)c1cccc(NC(=O)CSC(=O)c2ccccc2)c1	TAAR1 agonist 38
CCOc1ccc(Nc2oc(-c3ccco3)nc2C#N)cc1	none
CCc1nc2ccc(C(=O)Nc3ccc(OC)c(OC)c3)cn2c1N(C)Cc1ccc(OC)cc1	none (no result: OX1R antag-1, OX1R antag-2, CHO parental Ca)
C[C@@H]1CN([C@@H](C)CO)C(=O)c2cc(Br)cnc2O[C@@H]1CN(C)S(=O)(=O)c1ccc(F)cc1	none (no result: OX1R antag-1, OX1R antag-2, CHO parental Ca)
N#CC1=C(N)Oc2cc(O)c(Cl)cc2C1c1ccccc1F (stereo not drawn)	CHO parental Ca 30
Cc1ccc(-c2n[nH]c(=S)c3ccccc23)cc1S(=O)(=O)NCC1CCCO1 (stereo not drawn)	none
Cc1cc(NC(=O)C2CCCN(S(=O)(=O)c3c(C)noc3C)C2)no1 (stereo not drawn)	none
CN(c1ccccc1)S(=O)(=O)c1ccc(NC(=O)c2nc(S(C)(=O)=O)ncc2Cl)cc1	TAAR1 antag 49
Cc1ccc(S(=O)(=O)NC(=O)Nc2ccc(C)cc2C)cc1	none (no result: OX1R antag-1, OX1R antag-2, CHO parental Ca)
CCCOC(=O)C1NC(=O)N2C(C(=O)OCCC)C(C)(C)S[C@H]12 (stereo partly drawn)	none
COc1cc(-c2cc(=O)c3ccccc3o2)ccc1O	none
COc1ccc2c(C#CCCO)c(-c3ccc(S(C)(=O)=O)cc3)sc2c1	TAAR1 antag 62
O=C(Nc1nnc(SCc2ccc(F)cc2)s1)C1CC(=O)N(c2ccc3c(c2)OCCO3)C1 (stereo not drawn)	TAAR1 agonist 37.9
COc1ccc(N(C)S(=O)(=O)c2cccc(C(=O)Nc3nc(C)cs3)c2)cc1	none
N#Cc1ccsc1NC(=O)COC(=O)c1cc2ccccc2cc1O	OX1R antag-2 41
CC(C)(C)OC(=O)N1Cc2ccccc2C[C@H]1C(=O)NC1CCCC1	none (no result: OX1R antag-1, OX1R antag-2, CHO parental Ca)
COc1ccc(N(Cc2ccccc2)C(=O)CSc2nnc(Cn3nnc4ccccc43)o2)cc1	none
CC1(C)Cc2c(sc(NC(=O)c3ccc(C(=O)c4ccccc4)cc3)c2C(N)=O)C(C)(C)N1	TAAR1 agonist 46, CHO parental Ca 29
O=C(CCc1nc(-c2ccc(Cl)cc2)no1)NC1CCCCC1	none
CCOC(=O)c1cc(C(=O)OCC)c(=O)[nH]c1SCc1ccccc1	TAAR1 agonist 41
Nc1ncnc(Nc2ccccc2Oc2ccccc2)n1	none (no result: OX1R antag-1, OX1R antag-2, CHO parental Ca)
COc1cccc(-c2c(C(=O)N/N=C/c3ccc(C)o3)nnn2-c2nonc2N)c1	TAAR1 agonist 41.6
Fc1ccc2[nH]c3c(N4CCN(c5ccccc5)CC4)ncnc3c2c1	TAAR1 antag 57, OX1R antag-1 68, OX1R antag-2 118, CHO parental Ca 59
O=[N+]([O-])c1cnc2ccccc2c1	OX1R antag-2 71.4
CCCN1CCCCC(NC(=O)c2ccccc2C)C1=O (stereo not drawn)	none (no result: OX1R antag-1, OX1R antag-2, CHO parental Ca)
COc1cc(N=c2c([N+](=O)[O-])nn(-c3ccc4c(c3)OCCO4)n2O)cc(OC)c1	none
CCc1cccc(N=c2c([N+](=O)[O-])nn(-c3ccc4c(c3)OCCO4)n2O)c1	none
Cc1cc(NC(=O)c2ccccc2NS(=O)(=O)c2c(C)c(C)cc(C)c2C)no1	none
COc1ccc(-c2csc(NC(=O)C3=NN(c4ccccc4)C(=O)CC3)n2)cc1	TAAR1 antag 57
O=C(/C=C(\Nc1cccc(Cl)c1F)c1ccccc1)c1ccccc1	none (no result: OX1R antag-1, OX1R antag-2, CHO parental Ca)
Oc1ccc(-c2csc(-c3ccccc3)n2)cc1O	CHO parental Ca 27.8
Cc1ccc(NC(=O)COC(=O)c2cccc(N3C(=O)c4ccccc4C3=O)c2)cc1	none
CCOc1ccccc1NC(=O)C(Sc1nnc2ccccn12)c1ccccc1 (stereo not drawn)	OX1R antag-2 41
FC(F)(F)c1nc(-c2cccs2)ncc1-c1nnnn1-c1ccc(Cl)cc1	TAAR1 antag 58.7
CCC[C@@H]1CCCC/C=C\CCCC(=O)OCCN1C(=O)OC(C)(C)C	none
COc1cc(/C=C/C(=O)c2ccc([N+](=O)[O-])o2)ccc1O	none
CC(C)(C)c1ccc(C(=O)N2CCC2(C)C(=O)Nc2cccc3ncccc23)cc1 (stereo not drawn)	none (no result: OX1R antag-1, OX1R antag-2, CHO parental Ca)
COc1ccc(N(C)S(=O)(=O)c2cccc(C(=O)OCC(=O)N3CC(C)CC(C)C3)c2)cc1 (stereo not drawn)	TAAR1 antag 54
O=C(c1ccco1)N1CCN(S(=O)(=O)c2ccc([N+](=O)[O-])cc2)CC1	OX1R antag-2 63.5
Cc1cccc(NC(=O)CNC(=O)[C@@H](Cc2ccccc2)NC(=O)[C@H]2O[C@@H](n3ccc(=O)[nH]c3=O)[C@H](O)[C@@H]2O)c1C	none (no result: OX1R antag-1, OX1R antag-2, CHO parental Ca)
CCOc1ccc(OCC(=O)OCC(=O)NCC2CCCO2)cc1 (stereo not drawn)	none
O=C(Nc1c(-c2ccccc2)nc2ccccn12)c1ccccc1F	none
O=C(NN=Cc1ccc(F)cc1)c1ccccc1NS(=O)(=O)c1cccs1	OX1R antag-2 24.8
c1ccc(CCNc2ncnc3scc(C4COc5ccccc5O4)c23)cc1 (stereo not drawn)	TAAR1 antag 71, CHO parental Ca 51
CC(C)[C@@H](CO)N(C)S(=O)(=O)c1ccccc1Br	none
CC(C)Cc1ccc(C(C)NC(=O)Cc2ccc(S(=O)(=O)N3CCOCC3)s2)cc1 (stereo not drawn)	TAAR1 agonist 37.5
COc1ccc(CN2C(=O)c3ccccc3C2c2nnnn2-c2ccc3c(c2)OCCO3)cc1 (stereo not drawn)	none (no result: OX1R antag-1, OX1R antag-2, CHO parental Ca)
CCCC[n+]1ccn(C2=C([O-])c3ccccc3C(=O)/C2=N\S(=O)(=O)c2ccc(Cl)cc2)c1	OX1R antag-2 46.8
O=C(Nc1ccc(Cl)cn1)C1CCCN1S(=O)(=O)c1ccc(Cl)cc1 (stereo not drawn)	OX1R antag-2 64
COc1cccc(CN2CCC(C(=O)Nc3ccc(-c4cccc(C)c4)cc3)CC2)c1O	TAAR1 agonist 38

Screening data (PubChem)
